Each structure is given as a SMILES string.

Assay [1] has as its system U-937. Description: Cytotoxicity against human U937 cells assessed as cell viability at 1.6 x 10^-5 M after 44 hrs by MTT assay relative to control. The format is functional. To be noted: U-937, 44 h, read-out: Activity. In general terms: Formazan colour is commonly taken as a measure of viable cells.
The subject of assay [2] is U-937. Description: Cytotoxicity against human U937 cells assessed as decrease in cell viability after 44 hrs by MTT assay. To be noted: Homo sapiens, U-937, 44 h. The format is functional, cell-based.
Assay [3] concerns U-937. Description: Cytotoxicity against human U937 cells assessed as cell viability at 6.4 x 10^-5 M after 44 hrs by MTT assay relative to control. The class given is functional. Conditions: U-937, 44 h, read-out: Activity.
Assay [4] has as its target T1, Histone deacetylase (Homo sapiens) (UniProt Q13547+O15379+Q9UBN7+Q92769+Q9UQL6+Q8WUI4+Q9BY41+Q96DB2+P56524+Q9UKV0+Q969S8). Description: Inhibition of HDAC in human HeLa-S3 cell lysates assessed as residual activity at 2.5 x 10^-5 M preincubated for 15 mins followed by HDAC-Glo substrate addition measured after 35 mins by […] relative to control. The class given is protein assay.

The next assay deals with Jurkat. Description: Cytotoxicity against human Jurkat cells assessed as cell viability at 10 uM after 44 hrs by MTT assay relative to control. The format is functional. Conditions: read-out: Activity.
The subject of assay [5] is U-937. Description: Cytotoxicity against human U937 cells assessed as cell viability at 3.2 x 10^-5 M after 44 hrs by MTT assay relative to control. To be noted: U-937, 44 h, read-out: Activity. The format is functional.
The target of assay [6] is T1, Histone deacetylase (Homo sapiens). Description: Inhibition of HDAC in human HeLa-S3 cell lysates assessed as residual activity at 1.25 x 10^-5 M preincubated for 15 mins followed by HDAC-Glo substrate addition measured after 35 mins by […] relative to control. The class given is protein assay.
Assay [7] concerns the target T2, Histone deacetylase 8 (Homo sapiens) (UniProt Q9BY41).
T2 sequence (whole entry): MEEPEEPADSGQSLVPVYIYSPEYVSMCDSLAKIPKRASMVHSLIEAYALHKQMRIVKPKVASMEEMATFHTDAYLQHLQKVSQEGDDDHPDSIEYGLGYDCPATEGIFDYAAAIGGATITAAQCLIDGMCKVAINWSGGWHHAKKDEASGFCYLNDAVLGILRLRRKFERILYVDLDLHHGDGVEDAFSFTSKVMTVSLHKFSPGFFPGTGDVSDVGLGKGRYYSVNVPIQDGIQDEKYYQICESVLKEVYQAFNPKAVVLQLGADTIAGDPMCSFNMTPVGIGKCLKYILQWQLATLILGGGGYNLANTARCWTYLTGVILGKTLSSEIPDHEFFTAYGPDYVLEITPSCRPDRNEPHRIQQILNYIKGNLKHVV
Description: Inhibition of human recombinant full-length C-terminal His-tagged HDAC8 expressed in baculovirus infected Sf9 insect cell assessed as remaining activity at 8 x 10^-7 M preincubated for 15 mins followed by HDAC-Glo substrate addition measured after 30 mins by fluorimetric method rel;ative to control. The method, boiled down:
(§1)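 Recombinant HDAC8 (75 ng) preincubated 15 min at RT with inhibitor in DMSO in HDAC-Glo buffer. HDAC-Glo reagent added and luminescence read 30 min later. Background taken from a reaction without enzyme; activity as % of DMSO control.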

Assay [8] concerns the target T2, Histone deacetylase 8 (Homo sapiens). Description: Inhibition of human recombinant full-length C-terminal His-tagged HDAC8 expressed in baculovirus infected Sf9 insect cell assessed as remaining activity at 4 x 10^-7 M preincubated for 15 mins followed by HDAC-Glo substrate addition measured after 30 mins by fluorimetric method rel;ative to control. An outline of the steps: as §1

Assay [9] addresses Histone deacetylase 2 (Homo sapiens) (UniProt Q92769). Description: Inhibition of HDAC2 in human HeLa-S3 cell lysates assessed as remaining activity at 1 x 10^-6 M preincubated for 15 mins followed by HDAC-Glo substrate addition measured after 30 to 40 mins by […] relative to control. The method, boiled down:
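Same antibody-capture format as the other class I isoforms. HeLa-S3 lysate added at 100 μg/mL for HDAC1 and HDAC2, 1 h at 4 °C, then washed. Inhibitor in DMSO preincubated 15 min at RT; HDAC-Glo reagent added and luminescence read after 30-40 min. Concentrations are final. Signal corrected against a well without antibody; activity expressed as % of DMSO control.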

For assay [10] the target is unchanged. Description: Inhibition of HDAC2 in human HeLa-S3 cell lysates assessed as remaining activity at 4 x 10^-6 M preincubated for 15 mins followed by HDAC-Glo substrate addition […] relative to control.
Assay [11] deals with T1, Histone deacetylase (Homo sapiens). Description: Inhibition of HDAC in human HeLa-S3 cell lysates assessed as residual activity at 2.4 x 10^-5 M preincubated for 15 mins followed by HDAC-Glo substrate addition measured after 35 mins by […] relative to control. The format is protein assay.
Assay [12] concerns the target Histone deacetylase 3 (Homo sapiens) (UniProt O15379). Description: Inhibition of HDAC3 in human HeLa-S3 cell lysates assessed as remaining activity at 8 x 10^-6 M preincubated for 15 mins followed by HDAC-Glo substrate addition measured after 30 to 40 mins by […] relative to control. An outline of the steps:
(§2)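 Antibody-capture (ELISA-type) assay: HDAC antibody coated in carbonate/bicarbonate buffer pH 9.4, wells blocked with 5% milk in TBST. HeLa-S3 lysate added at 1 mg/mL for HDAC3, 1 h at 4 °C, then washed. Inhibitor in DMSO preincubated 15 min at RT in HDAC-Glo buffer. HDAC-Glo reagent added, luminescence read after 30-40 min. Concentrations are final. Background = no-antibody well; activity given as % of DMSO control.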

Assay [13] shares this target. Description: Inhibition of HDAC3 in human HeLa-S3 cell lysates assessed as remaining activity at 4 x 10^-6 M preincubated for 15 mins followed by HDAC-Glo substrate addition measured after 30 to 40 mins by fluorimetric method relative to control. An outline of the steps:
as §2

Assay [14] shares this target. Description: Inhibition of HDAC3 in human HeLa-S3 cell lysates assessed as remaining activity at 1.25 uM preincubated for 15 mins followed by HDAC-Glo substrate addition measured after 30 to 40 mins by […] relative to control. The method, boiled down:
as §2

Histone deacetylase 3 (Homo sapiens), sequence (O15379 whole entry): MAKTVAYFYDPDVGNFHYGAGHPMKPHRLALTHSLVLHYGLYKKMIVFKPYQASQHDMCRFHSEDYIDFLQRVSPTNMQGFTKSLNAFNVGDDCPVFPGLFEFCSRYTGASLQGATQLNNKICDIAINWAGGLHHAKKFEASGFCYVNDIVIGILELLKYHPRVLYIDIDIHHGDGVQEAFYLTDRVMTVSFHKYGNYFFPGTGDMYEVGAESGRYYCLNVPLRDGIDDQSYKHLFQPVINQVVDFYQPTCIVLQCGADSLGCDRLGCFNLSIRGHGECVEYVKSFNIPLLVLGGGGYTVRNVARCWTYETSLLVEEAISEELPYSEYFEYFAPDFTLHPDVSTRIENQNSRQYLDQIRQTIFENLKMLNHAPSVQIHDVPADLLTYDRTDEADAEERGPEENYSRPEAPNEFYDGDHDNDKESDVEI
Histone deacetylase 2 (Homo sapiens), sequence (Q92769 whole entry, canonical isoform): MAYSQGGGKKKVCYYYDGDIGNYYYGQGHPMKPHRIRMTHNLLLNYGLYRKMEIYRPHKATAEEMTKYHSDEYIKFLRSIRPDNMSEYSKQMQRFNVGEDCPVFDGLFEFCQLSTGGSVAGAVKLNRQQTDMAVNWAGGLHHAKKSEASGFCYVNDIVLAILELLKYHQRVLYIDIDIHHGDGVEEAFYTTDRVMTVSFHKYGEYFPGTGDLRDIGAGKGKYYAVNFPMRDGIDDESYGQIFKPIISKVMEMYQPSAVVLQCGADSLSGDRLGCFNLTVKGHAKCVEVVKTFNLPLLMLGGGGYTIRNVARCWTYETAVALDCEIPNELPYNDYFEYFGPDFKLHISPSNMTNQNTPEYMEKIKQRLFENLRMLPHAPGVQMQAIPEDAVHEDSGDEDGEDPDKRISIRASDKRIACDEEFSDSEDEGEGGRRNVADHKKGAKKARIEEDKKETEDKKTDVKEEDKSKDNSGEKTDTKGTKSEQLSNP

Consider `O=C(CCC(CCCC(=O)Nc1ccccc1)Cc1ccccc1)NO` (racemic), for which, in the assay on U-937 [1], the viability at 16 µM was determined as 69%. Further, the EC50 – broadly, the concentration at which the effect is half-maximal – in the assay on U-937 [2] stood at 28 µM. In addition, in the assay on U-937 [3], the viability at 64 µM was determined as 26%. The Activity in [4] was 74%; in assay [6], 88%. For the same compound, the viability at 10 µM in the assay with Jurkat is 97%. Further, the viability at 32 µM in the assay with U-937 [5] came to 49%.
For `O=C(CC[C@H](CCCC(=O)Nc1ccccc1)Cc1ccccc1)NO`, the values for the Activity in assay [7] and in assay [8] were 19% and 28%, respectively.
With `CCC(CCCC(=O)Nc1ccccc1)CCC(=O)NO` (stereo not drawn), the Activity is 86% in assay [9]; 59% in [10]; 25% in assay [8]; 31% in assay [11]; 52% in assay [12]; 64% in assay [13].
Consider `CCCCCCC(CCCC(=O)Nc1ccccc1)CCC(=O)NO` (stereo not drawn), for which the viability at 16 µM in the assay with U-937 [1] turned out to be 37%. The 50% effective concentration (EC50) in the assay with U-937 [2] is 16 µM. Also, the viability at 64 µM in the assay with U-937 [3] turned out to be 24%. For the same compound, the Activity in [14] turned out to be 100%; in [4], 73%; in assay [6], 87%. In the assay on Jurkat, the viability at 10 µM is 39%. For the same compound, the viability at 32 µM with U-937 [5] was 28%.

(Values after ChEMBL document CHEMBL4251567 (Eur J Med Chem, 2018).)
